# Results of several laboratories.
# Target: Mitogen-activated protein kinase kinase kinase 5 (MAP3K5, Homo sapiens, UniProt Q99683)
# Residues used in one study (Q99683 1-1374): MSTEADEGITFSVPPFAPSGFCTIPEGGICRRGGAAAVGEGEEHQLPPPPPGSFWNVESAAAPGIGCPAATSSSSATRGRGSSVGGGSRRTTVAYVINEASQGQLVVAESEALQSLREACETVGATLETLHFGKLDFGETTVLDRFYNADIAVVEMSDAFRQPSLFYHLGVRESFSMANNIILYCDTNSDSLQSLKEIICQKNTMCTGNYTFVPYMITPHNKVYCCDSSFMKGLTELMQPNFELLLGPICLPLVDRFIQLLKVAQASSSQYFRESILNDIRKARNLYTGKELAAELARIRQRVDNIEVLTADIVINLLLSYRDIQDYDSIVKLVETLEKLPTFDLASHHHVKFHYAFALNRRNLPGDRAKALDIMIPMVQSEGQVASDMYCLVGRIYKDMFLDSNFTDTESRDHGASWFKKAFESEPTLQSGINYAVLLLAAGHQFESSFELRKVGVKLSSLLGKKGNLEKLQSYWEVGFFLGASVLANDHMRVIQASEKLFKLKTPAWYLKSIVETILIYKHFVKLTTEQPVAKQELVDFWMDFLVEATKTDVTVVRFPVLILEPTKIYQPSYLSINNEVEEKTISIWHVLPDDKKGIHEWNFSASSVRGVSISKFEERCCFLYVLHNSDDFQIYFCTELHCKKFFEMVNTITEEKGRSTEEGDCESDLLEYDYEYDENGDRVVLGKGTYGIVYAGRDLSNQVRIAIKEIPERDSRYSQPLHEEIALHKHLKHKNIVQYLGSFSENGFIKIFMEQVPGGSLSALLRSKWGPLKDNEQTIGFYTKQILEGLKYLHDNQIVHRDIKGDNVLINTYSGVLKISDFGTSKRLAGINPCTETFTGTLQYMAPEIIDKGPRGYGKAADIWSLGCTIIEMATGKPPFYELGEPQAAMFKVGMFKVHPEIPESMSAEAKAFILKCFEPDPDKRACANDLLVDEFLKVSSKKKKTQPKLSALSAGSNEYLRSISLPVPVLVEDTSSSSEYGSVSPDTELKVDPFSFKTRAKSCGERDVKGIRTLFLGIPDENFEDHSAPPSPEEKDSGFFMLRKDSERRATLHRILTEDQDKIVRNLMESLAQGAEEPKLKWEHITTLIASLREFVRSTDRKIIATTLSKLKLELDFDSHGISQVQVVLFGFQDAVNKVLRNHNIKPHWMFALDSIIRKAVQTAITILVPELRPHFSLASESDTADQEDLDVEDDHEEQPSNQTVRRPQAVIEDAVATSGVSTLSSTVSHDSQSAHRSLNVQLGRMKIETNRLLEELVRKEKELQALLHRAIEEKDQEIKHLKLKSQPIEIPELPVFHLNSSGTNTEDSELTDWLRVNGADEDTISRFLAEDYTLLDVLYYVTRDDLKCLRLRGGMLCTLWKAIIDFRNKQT
Compound,assay,conditions,quantity,result
Cc1nn(C)cc1-c1nc2c(N3CCN(Cc4ccc(Cl)cc4)CC3)c(Cl)cnc2[nH]1,"binding, competition with immobilised ligand",1 µM,remaining binding,100%
Cn1cncc1[C@@](O)(COc1ccc(C#N)cc1-c1ccc(OC(F)(F)F)cc1)c1ccc(C#N)cc1,"cell-free assay, competition with immobilised ligand",1 µM,remaining binding,91%
COc1ncccc1-c1cnn2ccc(N3CCN(C(=O)OC(C)C)CC3)nc12,"binding, competition with immobilised ligand",1 µM,remaining binding,73%
Cn1cc(-c2cc(F)cc(N3CCn4c(cc5c4CCCC5)C3=O)c2CO)cc(Nc2ccc(N3CCN(C4COC4)CC3)cn2)c1=O,"enzyme activity, inhibitor",0.1 µM,inhibition,2%
O=c1[nH]c2ccccc2n1C1CCN(Cc2ccc(-c3[nH]c4cc5ncnc5cc4nc3-c3ccccc3)cc2)CC1,cell-free assay,0.5 µM,remaining signal,93.8%
N#CC1(c2ccccn2)CCN(Cc2cc(C(=O)O)c(=O)n3ccccc23)CC1,"cell-free assay, competition with immobilised ligand",1 µM,remaining binding,75%
Nc1ncc(-c2nc(N3CCOCC3)nc(N3CCOCC3)n2)c(C(F)F)n1,"binding, competition with immobilised ligand",10 µM,remaining binding,92%
CC(C)(C)c1cc(C=C(C#N)C#N)cc(Br)c1O,"enzyme activity, inhibitor",0.5 µM,remaining activity,100%
Cn1cc(-c2cccc(N3CCc4c(sc5c4CC(C)(C)C5)C3=O)c2CO)cc(Nc2ccncn2)c1=O,"enzyme activity, inhibitor",1 µM,inhibition,14%
COc1cc(Nc2ncc(F)c(Nc3ccc4c(n3)NC(=O)C(C)(C)O4)n2)cc(OC)c1OC,"binding, competition with immobilised ligand",10 µM,inhibition,0%
